Most compounds without a hit are left out; they make up all but 1.8% or so of the library.
Runt-SMMHC FRET – blocks binding of human RUNX1 Runt domain to CBFb-SMMHC. Q01196+Q13951. Cerulean-Runt/Venus-CBFb-SMMHC FRET ratio 530/480, 1 h. inhibition, % at 20 µM. 220,000 compounds, 0.74% hits;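 active = mean inhibition across duplicate retests at 20 µM reaching about 50%, limit read from the data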;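 note: 0% = DMSO wells and 100% = wells with excess untagged CBFb-SMMHC; inhibitors lower the FRET ratio by blocking Runt binding to CBFb-SMMHC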
Target sequence (Q01196 whole entry, looked up, the tested form may be a part): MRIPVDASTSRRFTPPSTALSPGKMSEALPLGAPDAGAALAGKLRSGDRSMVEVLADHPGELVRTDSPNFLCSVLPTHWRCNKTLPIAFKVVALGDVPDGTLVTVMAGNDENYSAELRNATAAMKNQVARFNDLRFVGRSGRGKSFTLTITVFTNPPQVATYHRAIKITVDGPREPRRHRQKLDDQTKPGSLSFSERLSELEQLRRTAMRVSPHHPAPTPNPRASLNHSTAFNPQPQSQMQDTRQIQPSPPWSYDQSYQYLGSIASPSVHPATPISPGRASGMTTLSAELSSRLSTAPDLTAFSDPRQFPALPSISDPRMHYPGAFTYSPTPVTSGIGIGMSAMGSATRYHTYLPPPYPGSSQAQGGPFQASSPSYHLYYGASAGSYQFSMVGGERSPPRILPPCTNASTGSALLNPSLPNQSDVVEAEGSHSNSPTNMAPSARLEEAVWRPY
Target sequence (Q13951 whole entry, looked up, the tested form may be a part): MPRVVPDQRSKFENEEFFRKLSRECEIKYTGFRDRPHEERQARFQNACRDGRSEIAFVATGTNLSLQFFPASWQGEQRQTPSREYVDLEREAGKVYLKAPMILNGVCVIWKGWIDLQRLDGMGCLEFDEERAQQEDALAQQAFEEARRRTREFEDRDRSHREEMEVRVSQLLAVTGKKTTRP
RanGTP-Impb inh – inhibitors of RanGTP-importin-beta interaction, primary screen, biochemical, FRET, CFP-Ran, YFP-importin-beta, homogeneous; AID 2216; 300,000 compounds, 1.1% hits; inhibition, % (concentration not given with the values); cell-free CFP-Ran/YFP-importin-beta FRET ratio;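 active = more than half of the replicate wells show a fall in the fluorescence ratio signal beyond about 16%, limit read from the data, passing the limit was not always enough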;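 note: 0% = DMSO wells and 100% = Ran loaded with GDP instead of GTP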
Hck Nef HTS – human Hck-Nef kinase inhibition; inhibition, % at 20 µM; Recombinant Hck-YEEI plus Nef, Z-Lyte FRET kinase assay; AID 463187; 220,000 compounds, 0.68% hits;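 active = Hck-Nef kinase inhibition above about 50%, limit read from the data; inactive = inhibition below that limit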;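 note: 0% = DMSO with Hck plus Nef and 100% = Hck alone without Nef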
Runt-CBFb FRET – Runt domain-CBFb interaction inhibition | Q01196+Q13951 | Cerulean-Runt/Venus-CBFb FRET ratio 530/480, 1 h | inhibition, % at 20 µM | 220,000 compounds, 0.46% hits | AID 1496;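 active = inhibition over about 50% at 20 µM in the single-dose screen, limit read from the data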;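 note: 0% = DMSO wells and 100% = excess unlabeled CBFb competitor control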
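Assay system: Cerulean-Runt domain fusion protein, energy donor; Signal: fluorescence energy transfer, 422 nm excitation, 530/480 nm emission; Timing: 1 h compound exposure, room temperature; Control set: unlabeled CBFb; Medium: Tris buffer pH 7.5 with salts and BSA; Compound: single test concentration of 20 µM, 1% DMSO final; Probe or stimulus: Venus-CBFb 100 nM.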
* hit, by the source's call; u = inconclusive; x = not tested or not shown.

SMILES	Runt-SMMHC FRET	RanGTP-Impb inh	Hck Nef HTS	Runt-CBFb FRET
CCOCCCNC(=S)NCCNc1nc2ccc(C)cc2cc1C#N	111.2*	30.8*	9.0	81.2*
CCn1cc(Br)c(C(=O)Nc2ccc(Cl)c(Cl)c2)n1	2.8	57.2*	4.8	-3.5
CN1C(N)=NC(=O)/C1=C/c1ccccc1F	17.4	31.1*	25.5	-1.5
N#Cc1c2c(c(NCc3cccnc3)n3c1nc1ccccc13)CCC2	x	u	18.4	22.7
O=C(O)C(=O)/C(=C\c1ccc(Cl)cc1)c1ccc2ccccc2n1	96.0*	-4.6	14.7	39.2
COCCCNC(=S)NCCCNc1nc2cc(C)cc(C)c2cc1C#N	65.9*	-8.8	23.8	20.2
O=C(N/N=C/c1coc2ccccc2c1=O)c1cc(Br)ccc1O	x	-0.4	x	x
COc1ccc(C(=O)N(C)Cc2ccccn2)cc1OC1CCN(C(C)C)CC1	x	-0.4	x	x
CC(=O)n1c2c(c3ccccc31)OC(N)=C(C#N)C2c1ccc(C(C)C)cc1 (stereo unspecified)	-7.1	31.1*	1.7	-7.3
COc1ccc(NC(=O)CN(C)C(=O)CCCN2C(=O)c3cccc4cccc(c34)C2=O)cc1	x	2.0	x	x
Cc1cc(C)cc(N=Cc2c(O)c3ccccc3oc2=O)c1	87.0*	-4.8	18.0	3.4
Cc1cccc(NC(=S)N2CCCCC2c2cccnc2)c1C (stereo unspecified)	-0.9	3.1	-2.3	1.0
COc1cc(/C=C2/SC(=O)NC2=O)ccc1Oc1ccc([N+](=O)[O-])cc1[N+](=O)[O-]	-4.2	-6.1	51.5*	-0.7
Cc1cc(Cl)ccc1OCC(=O)n1cc(C(=O)c2cc(Cl)ccc2O)cn1	4.0	-3.1	32.6	-0.5
CCOC(=O)c1c(NC(=O)OC)sc2c1CCC2	0.4	-0.9	0.3	-2.8
COc1ccc(Nc2nc(C)c3ccccc3n2)cc1	-0.5	1.4	0.6	-1.8
CCOc1ccc(N(CC(N)=O)S(=O)(=O)c2ccc(F)cc2)cc1	-3.2	-0.4	-10.1	0.5
Cc1ccc(S(=O)(=O)C(C#N)c2nc3ccccc3nc2OCCO)cc1 (stereo unspecified)	-3.0	26.3*	4.6	-2.2
COc1cc(N2N=C(c3ccccc3)CC2c2ccccc2)c(C=O)cc1C=O (stereo unspecified)	x	30.9*	x	x
CCC(=O)Nc1sc2c(c1C(N)=O)CCN(Cc1ccccc1)C2	x	133.7*	x	x
CCO[C@@H]1OC(C(N)=O)=C[C@H](c2ccc(C(F)(F)F)cc2)[C@H]1CCCO	1.4	23.7*	-10.0	-1.6
COc1ccccc1CNC(=O)c1ccncc1	x	23.3*	x	x
CCOC(=O)c1sc2nccc(OC)c2c1N=CNOC	1.3	-3.9	28.4	2.0
CC(C)=CCc1c(O)c(CC=C(C)C)c2c(c1O)-c1cc(O)c(O)cc1CC2	x	-0.5	x	x
COc1ccc([N+](=O)[O-])cc1NC(=O)C(C)Sc1nc(C)c(C)c(C)n1 (stereo unspecified)	-0.5	u	1.2	-1.9
SMILES	Runt-SMMHC FRET	RanGTP-Impb inh	Hck Nef HTS	Runt-CBFb FRET
c1ccc(CSc2nnc(Cc3ccccn3)o2)cc1	1.0	22.4*	2.8	-1.2
COC(=O)C1=CN(C(C)C)C=C(C(=O)OC)C1c1cc2c(cc1Br)OCO2	118.5*	30.2*	14.5	12.1
CN1C2C(Br)CCCCN2c2ccc(F)cc2S1(=O)=O (stereo unspecified)	x	6.6	x	x
C1=Nc2c(Nc3ccccc3)ncnc2Oc2ccccc21	0.6	-0.4	3.3	-1.8
CCOC(=O)c1c(/N=C/c2ccccc2O)sc2c1CCC2	40.0	-1.4	-0.5	21.3
CN1Cc2sc(NC(=S)NC(=O)c3ccccc3)c(C#N)c2CC1(C)C	67.1*	144.8*	8.6	14.0
CCCCOC(=O)CSC1=C(C#N)C(c2ccccc2OCC)C(C#N)C(=O)N1 (stereo unspecified)	4.1	u	-0.1	1.7
N#Cc1c(N)n(CCNC(=O)c2ccccc2)c2nc3ccccc3nc12	76.0*	58.1*	11.6	110.9*
Cc1ccc2nc(NC(=O)C3CCCN(S(=O)(=O)c4cnc[nH]4)C3)sc2c1 (stereo unspecified)	-4.6	-3.3	18.8	-1.1
CC(=O)c1sc(N/N=C\c2ccc(Br)cc2)nc1C	-49.7	-1.4	0.3	-23.5
NS(=O)(=O)c1ccc(CCNC(=O)COC(=O)CC(c2ccccc2)c2ccccc2)cc1	-2.0	-0.8	7.8	-2.1
CC1(C)Cc2c(sc(N)c2C#N)C(C)(C)N1	17.4	2.5	28.8	7.7
O=C(Cn1c2ccc(F)cc2c2nc3n(c(=O)c21)CCS3)Nc1ccccc1F	1.7	-2.6	28.9	-2.0
CC(=O)c1ccc(S(=O)(=O)N2CCN(C(=O)CN3C(=O)NC4(CCCC4)C3=O)CC2)cc1	x	10.8	x	x
CCc1ccccc1NC(=O)/C(C#N)=C\c1ccc(Sc2ccccc2)o1	-28.0	16.2*	1.9	-5.7
COC(=O)CN=C1OC(=O)N2C(=O)C3=C4[C@@H](C[C@H]5C(=O)N(c6ccccc6)C(=O)[C@H]5[C@H]4[C@@]12Cc1ccccc1)[C@H]1C(=O)N(c2ccccc2)C(=O)[C@H]1[C@H]3C	-11.1	-4.4	12.8	-5.3
CN1CCCC1CCNc1ccc2sc3ccccc3c(=O)c2c1 (stereo unspecified)	x	-193.3	x	x
Cc1c(CCC(=O)O)c(=O)oc2cc(O)ccc12	74.7*	2.7	8.7	32.6
O=C(N1CCN(c2cccc(Cl)c2)CC1)C1(c2cccs2)CCOCC1	-1.9	3.1	1.3	-0.2
O=C(O)c1cc2ccccc2c2cc(Br)ccc12	-2.8	2.1	-0.4	-0.6
CCCOc1c(Br)cc(C2C3=C(CCCC3=O)N(C)C3=C2C(=O)CCC3)cc1OC	79.2*	106.9*	54.2*	-1.9
Cn1c(=O)[nH]c(=O)c2c1nc(Br)n2Cc1cccc(Br)c1	x	3.4	x	x
CCc1[nH]nc(C(=O)NC2CCCc3c2cnn3-c2cc(C)cc(C)c2)c1C (stereo unspecified)	x	1.6	x	x
O=Nc1c(-c2cccc([N+](=O)[O-])c2)nc2ncccn12	34.5	0.9	-64.9	24.7
COc1ccc(C(=O)NCCC(=O)N2CCC3(CC2)NCCc2[nH]cnc23)cc1	x	-3.0	x	x
O=C(NCCCN1CCCC1=O)c1ccccc1NS(=O)(=O)c1ccc(Br)cc1	-0.6	1.0	2.3	3.2
CN(C)S(=O)(=O)c1cccc(NC(=S)N/N=C/c2cc(Br)ccc2O)c1	81.2*	4.9	-8.2	3.0
